# Screens from PubChem BioAssay.
# An excerpt weighted towards active compounds, which were near 2.9% of everything screened.
# PRMT1 FP inh: inhibitors of human PRMT1; Q99873; recombinant PRMT1, activity-based probe fluorescence polarization; inhibition, % at 2.79 µM; 370,000 compounds, 1.3% hits; AID 652257;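 active means inhibition above about 21% made by adding two undisclosed values, limit read from the data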
# A3G deaminase: inhibitors of human APOBEC3G DNA deaminase. Q9HC16. recombinant A3G, ssDNA deamination FAM/TAMRA fluorescence. inhibition, % at 20 µM. 330,000 compounds, 0.28% hits. AID 493012;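 active means inhibition of at least 40% at 20 µM, with no more than 30% in the related APOBEC3A deaminase screen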;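 further: plate controls were DMSO wells with A3G for no effect and wells lacking A3G enzyme for full effect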
# core dimer inh: blocks dimerization of HCV core protein; TR-FRET GST/Flag-core106 dimerization, 1536-well; inhibition, % at 5 µM; 300,000 compounds, 0.33% hits;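 active means inhibition above the mean of all tested compounds plus 3 SD, set per screening campaign, cut at about 45% in these data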
#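 Assay system – GST-tagged and Flag-tagged HCV core protein residues 1-106 · Quantity – core106 proteins, GST 13.5 nM and Flag 17 nM · Benchmarks – unlabelled core106 and no-GST-core106 wells · Read-out basis – percent inhibition of core106 dimerization signal · Detection – time-resolved FRET, ex 340 nm, em 617 and 671 nm · Schedule – 4 h at 22.5 °C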
# HCV NS3 hel inh: HCV NS3 helicase inhibition; NS3 helicase DNA unwinding, Cy5 molecular beacon fluorescence; inhibition, % at 10.9 µM; 290,000 compounds, 0.56% hits; AID 1800;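 active means inhibition above the mean of all tested compounds plus 3 SD, set per campaign, cut at about 35% in these data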;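 further: 0% = DMSO wells and 100% = thioflavine S control wells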
#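 Control set: DMSO versus 110 µM thioflavine S; Material: NS3 helicase fragment of HCV; Measured by: Cy5 fluorescence at 0 and 60 min, beacon hairpin quenching; Read-out basis: percent inhibition from t60/t0 fluorescence ratio; Times: reaction time 60 min, 25 °C; Repeats: single replicate; Compound dosing: single dose, 10.9 µM nominal final, DMSO 0.8% final.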
# ABHD5-PLIN5 inh: inhibitors of human ABHD5-perilipin-5 interaction. Split G. princeps luciferase complementation, luminescence, 4 h. inhibition, % at 4 µM. 360,000 compounds, 0.78% hits. AID 602281;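 active means inhibition above the mean inhibition across every tested compound plus 3 SD, cut at about 22% in these data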;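 further: 0% = DMSO only wells and the 100% control is not disclosed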
# Target sequence (Q00G26 whole entry, looked up): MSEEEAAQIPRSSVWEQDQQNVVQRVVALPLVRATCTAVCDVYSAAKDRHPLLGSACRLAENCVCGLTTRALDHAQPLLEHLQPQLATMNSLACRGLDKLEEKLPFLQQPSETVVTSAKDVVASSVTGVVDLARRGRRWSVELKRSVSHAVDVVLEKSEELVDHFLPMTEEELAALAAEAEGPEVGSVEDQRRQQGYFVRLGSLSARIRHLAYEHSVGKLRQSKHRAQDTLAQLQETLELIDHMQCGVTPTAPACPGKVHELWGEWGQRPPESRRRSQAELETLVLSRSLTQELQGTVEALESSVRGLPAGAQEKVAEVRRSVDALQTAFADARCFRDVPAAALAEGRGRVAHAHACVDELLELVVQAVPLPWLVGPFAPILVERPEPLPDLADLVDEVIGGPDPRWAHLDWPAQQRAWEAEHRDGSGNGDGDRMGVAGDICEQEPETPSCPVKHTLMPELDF
# Target sequence (Q8WTS1 whole entry, looked up): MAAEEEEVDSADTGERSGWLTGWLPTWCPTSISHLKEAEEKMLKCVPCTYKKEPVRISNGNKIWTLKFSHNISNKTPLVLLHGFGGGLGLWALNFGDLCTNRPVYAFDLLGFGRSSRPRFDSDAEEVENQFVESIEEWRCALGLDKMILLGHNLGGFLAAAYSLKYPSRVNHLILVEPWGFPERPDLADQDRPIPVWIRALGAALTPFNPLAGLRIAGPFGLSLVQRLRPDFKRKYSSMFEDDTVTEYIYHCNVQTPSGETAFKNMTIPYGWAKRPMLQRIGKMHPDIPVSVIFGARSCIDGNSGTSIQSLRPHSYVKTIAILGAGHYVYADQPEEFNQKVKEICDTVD
# A3A deaminase: inhibitors of human APOBEC3A DNA deaminase | recombinant A3A, FAM/TAMRA ssDNA deamination fluorescence | inhibition, % at 20 µM | 330,000 compounds, 0.41% hits | P31941 | AID 493011;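 active means at least 40% inhibition at 20 µM here, with at most 30% in a related deaminase screen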;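 further: plate controls were A3A with DMSO for no effect and wells lacking A3A enzyme for full effect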
# NS3 hel confirm: HCV NS3 helicase inhibition, confirmation assay; shares compounds with HCV NS3 hel inh; NS3 helicase DNA unwinding, Cy5 molecular beacon fluorescence; inhibition, % at 10.9 µM; 1,600 compounds, 31% hits;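 active means inhibition above the mean of all tested compounds plus 3 SD, cutoff set per campaign, cut at about 36% in these data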
# DNA FID counter: intercalator displacement, NS3 helicase counter-screen | inhibition, % at 7.9 µM | DNA fluorescent intercalator displacement, fluorescence | 1,600 compounds, 4% hits | shares compounds with HCV NS3 hel inh; in the data active means inhibition above about 37%;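 further: 0% = vehicle and 100% = reference compound; higher means more displacement of ethidium bromide from the DNA hairpin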
# FID counter DR: counter-screen for HCV NS3 helicase inhibitors: DNA intercalator displacement dose response; shares compounds with HCV NS3 hel inh; fluorescent intercalator displacement from DNA, fluorescence; IC50, µM; 120 tested, under 10 active; AID 2172; call rule not given here
# Active calls of the source: *; · = no result given.
SMILES,PRMT1 FP inh,A3G deaminase,core dimer inh,HCV NS3 hel inh,ABHD5-PLIN5 inh,A3A deaminase,NS3 hel confirm,DNA FID counter,others
N#CC1=C(N)SC(N)=C(C#N)C1c1ccc(C(F)(F)F)cc1,·,-5,14,19,·,-5,·,·,
C/C(=N\NC(=O)c1cc(O)ccc1O)c1cccc(NC(=O)c2ccc(Cl)cc2)c1,18,6,-10,40*,4,10,-17,11,
COc1ccc(NC(=O)Nc2ccc3c(c2)OCO3)c(C)c1,0,-5,-14,4,5,-4,·,·,
N#Cc1c(N2CCCCC2)nc(N)c2c(N)nc3c(c12)CC(CCl)O3 (stereo not drawn),-2,-3,-2,58*,-6,-4,-7,7,
C=CCOC(=O)N1CCC(NS(=O)(=O)c2ccc3c(c2)CCN3C(C)=O)CC1,4,·,·,·,·,·,·,·,
Cc1ccc(C(=O)C2=C(O)C(=O)N(Cc3ccco3)C2c2cccc(Cl)c2)o1 (stereo not drawn),-41,-1,30,74*,-20,-3,71*,-29,FID counter DR=>79
O=C1c2sc3nc4ccccc4n3c2C(=O)N1c1ccccc1Cl,0,27,-8,9,7,-1,·,·,
Cc1ccc2nc(N3C(=O)C(O)=C(C(=O)c4ccc(C)o4)C3c3cccc(O)c3)sc2c1 (stereo not drawn),4,-11,11,44*,-13,1,106*,4,
Cc1ccc(NC(N)=S)cc1,0,-1,0,36*,5,1,2,3,
O=C(CSc1nc2ccccc2[nH]1)NN=Cc1ccccc1C(=O)O,8,·,·,·,·,·,·,·,
CC1=NN(C(N)=S)C(=O)C1N=Nc1ccc(Br)cc1 (stereo not drawn),0,-1,·,41*,-1,-8,-10,11,
O=c1c(O)cccc2cc(O)c(O)c(O)c12,43*,88,-16,53*,8,96,108*,13,
O=C(N/N=C/c1ccco1)c1cccc(N2CCCC2=O)c1,-3,-1,5,14,2,5,·,·,
CCOCCOC(=O)C1=C(C)Nc2ccc(C)cc2S1,21,-1,-13,1,-2,4,·,·,
O=C(N/N=C\C=C\c1ccco1)C1COc2ccccc2O1 (stereo not drawn),11,-5,5,44*,23*,4,-2,-8,
C[C@H]1CN([C@@H](C)CO)C(=O)CCCn2nncc2CO[C@H]1CN(C)S(=O)(=O)c1ccccc1,2,·,·,·,6,·,·,·,
Cc1cc(C(=O)NCc2ccco2)c2ccccc2n1,3,-4,4,0,7,-7,·,·,
CC1(NC(=O)Nc2cc([N+](=O)[O-])ccc2O)CCS(=O)(=O)C1 (stereo not drawn),-5,0,·,·,-6,-2,·,·,
O=C(COC(=O)c1c2c(nc3ccccc13)CCCC2)c1cccs1,-3,9,-5,41*,4,4,-6,-20,
CCOc1nc2cccc(C(=O)O)c2n1Cc1ccc(-c2ccccc2-c2nn[nH]n2)cc1,5,·,·,·,·,·,·,·,
CC1CCCC2(C1)NC(=S)c1c(sc3c1CCCC3)N2 (stereo not drawn),4,4,53*,36*,-10,0,1,10,
CC(C)(C)NC(=O)/C(=C/c1ccco1)c1ccccc1,4,-6,1,15,9,-2,·,·,
COCCn1c(-c2ccc(OC)cc2)cnc1SCC(=O)Nc1cccc2ccccc12,0,-4,6,47*,3,-1,-16,-41,
COc1ccc(-n2nc3ccc(N)cc3n2)cc1Cl,10,5,15,37*,1,6,-5,23,
CC(/C=C1\SC(=S)N(C(C(=O)O)C(C)C)C1=O)=C\c1ccccc1 (stereo not drawn),9,-3,24,36*,-7,0,68*,27,
SMILES,PRMT1 FP inh,A3G deaminase,core dimer inh,HCV NS3 hel inh,ABHD5-PLIN5 inh,A3A deaminase,NS3 hel confirm,DNA FID counter,others
O=C1/C(=C/c2ccncc2)SC(=S)N1Cc1ccccc1,2,-8,-1,5,16,-4,·,·,
Nc1ncnc2c1ncn2[C@@H]1O[C@H](CNC(=O)[C@@H](N)Cc2ccc(C(=O)c3ccccc3)cc2)[C@@H](O)[C@H]1O,12,·,·,·,-7,·,·,·,
CN1C(=O)CC(N2CCC(C(N)=O)(N3CCCCC3)CC2)C1=O (stereo not drawn),4,-3,-4,-6,-1,3,·,·,
COc1cc(/C=C2\C(=O)ON=C2c2ccccc2)cc(Br)c1O,5,-6,6,38*,6,-6,32,1,
COc1ccccc1Cc1c(-c2ccc(C)cc2)nc2ccc(Cl)cn12,-3,·,·,·,-6,·,·,·,
CCCOc1ccc(F)cc1-c1cc(C(=O)Nc2ccc(OC)cc2C)[nH]n1,-2,·,·,·,-7,·,·,·,
CN(C(=O)CSc1nnc(N)s1)C1CCCCC1,-1,6,-20,37*,6,3,-7,8,
Cc1oc(-c2ccc(Cl)cc2)cc1C(=O)O,-4,-10,0,22,-7,-4,·,·,
COc1cc(/C=C2/C(=O)NN(c3cccc(Cl)c3)C2=O)cc(OC)c1O,22*,-1,8,46*,3,2,51*,14,
COc1cc(/C=N/Nc2ccc(Cl)c(C(=O)O)c2)ccc1OCC(=O)N1C(C)CCCC1C (stereo not drawn),·,8,9,45*,1,12,70*,-9,
CC1(C)Cc2c(C#N)c(NCCc3ccccc3)nc(-c3ccco3)c2CO1,18,-5,34,40*,14,-1,63*,-19,FID counter DR=>79
COc1cccc(CNCc2cccnc2)c1OCc1ccccc1,0,-3,1,10,2,-2,·,·,
Cc1ccccc1CN1CCc2c(OCC(=O)N3CCCc4ccccc43)cccc2C1=O,-3,·,11,75*,-2,·,-12,-44,
COc1ccc(C2C(C(C)=O)=C(C)N=c3s/c(=C\c4ccco4)c(=O)n32)c(OC)c1 (stereo not drawn),13,-4,9,54*,5,8,-29,-10,
COc1ccc(NC(=O)c2c[nH]n3c(=O)cc(C4CCN(C(=O)OC(C)(C)C)CC4)nc23)cc1Cl,1,-1,22,36*,-1,-5,52*,-28,
CCCCOCCCNC(=O)C[C@@H]1C[C@@]2(C(=O)OC)CC(C)(C)CC=C2N(CCc2ccc(OC)c(OC)c2)C1=O,-6,·,·,·,2,·,·,·,
